From the M2OR odorant receptor database
Where a chain is given by its changes, count along the chain named.

What was measured:
Details in all cases: stereoisomer not certain
OR2W1 (Homo sapiens) = biological target: T1, OR2W1 (Homo sapiens) (UniProt Q9Y3N9)
T1 sequence (whole entry): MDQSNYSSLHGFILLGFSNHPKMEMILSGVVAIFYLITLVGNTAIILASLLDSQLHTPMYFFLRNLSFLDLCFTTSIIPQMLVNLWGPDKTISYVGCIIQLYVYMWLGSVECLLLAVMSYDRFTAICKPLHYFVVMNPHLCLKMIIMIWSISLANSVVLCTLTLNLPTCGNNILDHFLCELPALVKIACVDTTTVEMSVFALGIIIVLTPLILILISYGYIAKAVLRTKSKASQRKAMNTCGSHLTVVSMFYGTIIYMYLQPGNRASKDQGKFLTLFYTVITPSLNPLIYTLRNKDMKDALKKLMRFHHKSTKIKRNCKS
How it was run: (§1)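 Transient luciferase assays in mammalian cell lines were common, though methods varied by source. The values come from published papers and their supplementary material, with extra details from the original authors when needed. Responsive refers to a measured signal the original authors judged statistically different from baseline, and non-responsive (inactive) to the remainder.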

OR2W1 [1] = tested on: T2, OR2W1
T2 sequence (whole entry): T1 sequence (whole entry) with D296N
How it was run: as §1

OR2W1 [2] = tested on: T3, OR2W1; remark: listed apart in the source
T3 sequence (whole entry): T1 sequence (whole entry) with M81V
How it was run: as §1
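Note: active if original authors judged signal statistically different from baseline.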

Compound	odorant receptor agonist call (OR2W1 (Homo sapiens))	odorant receptor agonist call (OR2W1 [1])	odorant receptor agonist call (OR2W1 [2])
CCc1ccc(O)cc1	active	active	active
CC(=O)c1cnccn1	active	active	inactive
CCOC(=O)C1CCCCC1	active	active	inactive
CCCCCCC=CC=O	active	active	active
c1coc(CSSCc2ccco2)c1	active	active	active
C=CC(=C)CCC=C(C)C	active	active	active
CCCCCCCC(C)=O	active	active	active
CCCCCc1ccccn1	active	active	active
O=c1ccc2ccccc2o1	active	active	inactive
C=C1CCC2(C(C)C)CC12 (stereo not given)	active	active	inactive
CCCCCC1CCC(=O)O1 (stereo not given)	active	active	active
CCOC(=O)c1ccccc1	active	active	active
COc1ccc(C)cc1O	inactive	active	inactive
CC(C)c1ccc(C=O)cc1	active	active	active
CSSCc1ccccc1	active	active	active
CCCCCC=CC=CC=O	active	active	active
C=C(C)c1ccc(C)cc1	active	active	active
CCCC(=O)OCC	active	active	active
CCCCCCOC(C)=O	active	active	active

Compound	odorant receptor agonist call (OR2W1 (Homo sapiens))	odorant receptor agonist call (OR2W1 [1])	odorant receptor agonist call (OR2W1 [2])
CSCc1ccccc1	active	active	active
CCCCC=CC=O	active	active	inactive
CCCSSSC	active	active	active
CCc1cccc(O)c1	active	active	inactive
CCCCCCC1CCC(=O)O1 (stereo not given)	active	active	active
CCCCC1OC(=O)CC1C (stereo not given)	active	active	active
CC(C)=CCCC(C)=CCO	inactive	–	inactive
CCCCC(=O)OCC	active	active	active
SCc1cccs1	active	active	active
CCCCCCO	active	active	inactive
OCC=Cc1ccccc1	active	active	active
OCCCc1ccccc1	active	active	active
CCCCC=CC=CC=O	active	active	active
CCC=CCCC=O	active	active	active
CSCc1ccco1	active	active	active
CSSCc1ccco1	active	active	active
CCOC(=O)C(C)CC (stereo not given)	active	active	inactive
CCCCCC(=O)OCC	active	active	active
